Results taken from ChEMBL document CHEMBL4402582, “Garcinoic Acid Is a Natural and Selective Agonist of Pregnane X Receptor” (J Med Chem, 2020).
Active and inactive are the calls of the source. The rule behind the calls is not given here.

Experiments:
[1] = Toxicity in C57BL/6 mouse assessed as induction of liver damage at <=25 mg dosed as oral gavage as single bolus and measured after 24 hrs relative to control; assay type: organism-based; settings: in vivo
Outline: (§1)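 Male C57BL/6 mice, 6–7 weeks old, three per group. Single oral gavage bolus of 5, 10, 25, 50 or 100 mg in olive oil vehicle. Observed at 24 h for mortality, gross appearance and behavior, then post-mortem examination of liver and main organs.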

Mus musculus [2] = test: Induction of PXR mRNA expression in C57BL/6 mouse liver at 5 to 25 mg dosed as oral gavage as single bolus and measured after 24 hrs relative to control; assay type: functional, organism-based
Outline: (§2)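 Male C57BL/6 mice, 6–7 weeks old, three per group. Single oral gavage bolus of 5, 10 or 25 mg in olive oil vehicle; vehicle-only controls. Killed at 24 h. Tissue PXR mRNA measured; PXR, CYP3A11 and MDR1 protein measured by immunoblot.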

[3] = target: T1, Nuclear receptor subfamily 1 group I member 2 (Homo sapiens, UniProt O75469); test: Agonist activity at PXR in human HepG2 cells assessed as increase in PXR protein expression at 1 to 25 uM incubated for 24 hrs by immunoblot analysis; assay type: cell-based; settings: hepg2, 24 h
T1 sequence (O75469 whole entry): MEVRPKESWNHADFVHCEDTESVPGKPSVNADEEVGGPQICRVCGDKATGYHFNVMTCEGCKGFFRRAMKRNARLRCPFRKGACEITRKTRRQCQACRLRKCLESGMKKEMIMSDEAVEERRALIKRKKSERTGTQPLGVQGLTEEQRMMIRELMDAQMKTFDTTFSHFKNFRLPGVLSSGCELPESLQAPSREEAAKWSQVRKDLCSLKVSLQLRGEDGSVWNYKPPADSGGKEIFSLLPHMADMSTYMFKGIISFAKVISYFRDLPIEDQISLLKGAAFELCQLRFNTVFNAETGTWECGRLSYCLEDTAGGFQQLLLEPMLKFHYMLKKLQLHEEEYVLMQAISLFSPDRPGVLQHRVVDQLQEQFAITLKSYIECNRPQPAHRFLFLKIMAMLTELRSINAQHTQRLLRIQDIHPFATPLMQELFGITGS
Outline: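 HepG2 cells, passages 2–10, treated 24 h with 1 and 25 μM. Lysates sonicated on ice; 20 μg protein run on 10–12% SDS-PAGE and immunoblotted with anti-PXR or anti-CYP3A4. Bands normalized to housekeeping protein and expressed relative to control (=1).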

[4] = target: T1, Nuclear receptor subfamily 1 group I member 2; test: Agonist activity at PXR in human HepG2 cells assessed as stimulation of CYP450-mediated alpha-tocopherol metabolites production at 25 uM; assay type: cell-based; settings: hepg2, 25 µM
[5] = target: T1, Nuclear receptor subfamily 1 group I member 2; test: Agonist activity at PXR in human HepaRG cells assessed as reversion of PXR antagonist sulforaphane-induced suppression of CYP3A4 expression at 10 uM incubated for 24 hrs by immunoblot analysis; assay type: cell-based
[6] = Toxicity in C57BL/6 mouse assessed as effect on gross appearance at <=25 mg dosed as oral gavage as single bolus and measured after 24 hrs relative to control; assay type: organism-based; settings: in vivo; outline: as §1
Mus musculus [7] = test: Induction of PXR protein expression in C57BL/6 mouse hepatic parenchyma assessed as induction of localization of PXR protein at sinusoidal endothelial cells at 5 to 25 mg dosed as oral gavage as single bolus and measured after 24 hrs by IHC analysis relative to control; assay type: functional, organism-based
Outline: (§3)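 Male C57BL/6 mice, 6–7 weeks old, three per group. Single oral gavage bolus (5–25 mg) in olive oil; vehicle controls; killed at 24 h. Liver and gut formalin-fixed, paraffin-embedded; 4 μm sections stained with H&E. PXR IHC with polyclonal antibody at 1:200 on an automated stainer with polymer detection.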

Mus musculus [8] = test: Induction of PXR protein expression in C57BL/6 mouse liver at 5 to 25 mg dosed as oral gavage as single bolus and measured after 24 hrs relative to control; assay type: functional, organism-based; outline: as §2
[9] = Toxicity in C57BL/6 mouse assessed as induction of organ damage at <=25 mg dosed as oral gavage as single bolus and measured after 24 hrs relative to control; assay type: organism-based; settings: in vivo; outline: as §1
[10] = target: T1, Nuclear receptor subfamily 1 group I member 2; test: Agonist activity at His-tagged PXR-LBD/SRC-1p (unknown origin) expressed in Escherichia coli BL21(DE3) at 10 uM by coactivator recruitment based Alpha-screen assay
Mus musculus [11] = test: Induction of PXR protein expression in C57BL/6 mouse intestine assessed as induction of localization of PXR protein at villous epithelium at 5 to 25 mg dosed as oral gavage as single bolus and measured after 24 hrs by IHC analysis relative to control; assay type: functional, organism-based; outline: as §3
[12] = Toxicity in C57BL/6 mouse assessed as effect on animal behavior at <=25 mg dosed as oral gavage as single bolus and measured after 24 hrs relative to control; assay type: organism-based; settings: in vivo; outline: as §1
[13] = target: T1, Nuclear receptor subfamily 1 group I member 2; test: Binding affinity to His-tagged PXR-LBD (unknown origin) expressed in Escherichia coli BL21 Gold by ITC analysis
Outline: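 ITC at 37 °C in 25 mM HEPES pH 7.5, 150 mM NaCl, 8% v/v DMSO final. His-tagged PXR-LBD (tag not removed, gel-filtration purified) at 3 μM in cell; ligand at 60 μM in syringe, injected in 10 μL aliquots.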

[14] = target: T1, Nuclear receptor subfamily 1 group I member 2; test: Agonist activity at PXR in human HT29-MTX cells assessed as increase in CYP3A4 protein expression at 1 to 25 uM incubated for 24 hrs by immunoblot analysis; assay type: cell-based
[15] = target: T1, Nuclear receptor subfamily 1 group I member 2; test: Agonist activity at PXR in human HepG2 cells assessed as increase in CYP3A4 mRNA expression at 1 to 25 uM incubated for 24 hrs; settings: hepg2, 24 h
[16] = target: T1, Nuclear receptor subfamily 1 group I member 2; test: Agonist activity at PXR in human HepG2 cells transfected with PXR siRNA assessed as induction of CYP3A4 expression at 10 to 50 uM incubated for 24 hrs; assay type: cell-based; settings: hepg2, 24 h
Outline: (§4)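 HepG2 cells reverse-transfected with PXR siRNA using lipofectamine RNAiMAX; after 24 h silencing, treated with compound for a further 24 h. PXR and CYP3A4 transcription responses measured.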

[17] = target: T1, Nuclear receptor subfamily 1 group I member 2; test: Agonist activity at PXR in human HT29-MTX cells assessed as increase in PXR protein expression at 1 to 25 uM incubated for 24 hrs by immunoblot analysis; assay type: cell-based
[18] = target: T1, Nuclear receptor subfamily 1 group I member 2; test: Agonist activity at PXR in human HepG2 cells transfected with PXR siRNA at 10 to 50 uM incubated for 24 hrs; assay type: cell-based; settings: hepg2, 24 h; outline: as §4
Mus musculus [19] = test: Induction of PXR protein expression in C57BL/6 mouse intestine assessed as induction of localization of PXR protein at glandular epithelium of crypts at base of mucosa epithelium at 5 to 25 mg dosed as oral gavage as single bolus and measured after 24 hrs by IHC analysis relative to control; assay type: functional, organism-based; outline: as §3
[20] = target: T1, Nuclear receptor subfamily 1 group I member 2; test: Agonist activity at PXR in human HepG2 cells assessed as increase in MDR1 mRNA expression at 1 to 50 uM incubated for 24 hrs; assay type: cell-based; settings: hepg2, 24 h
Outline: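 HepG2 cells exposed to 1–50 μM. MDR1 mRNA measured after RNA extraction and cDNA synthesis.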

HepG2 = test: Effect on alpha-tocopherol level in human HepG2 cells at 25 uM; assay type: functional, cell-based

C/C(=C\CC/C(C)=C/CC[C@]1(C)CCc2cc(O)cc(C)c2O1)CC/C=C(\C)C(=O)O
Activity [1]: Non-Toxic | Activity (Mus musculus [2]): Dose-dependent effect | Activity [3]: Dose-dependent effect | Activity [4]: Active | Activity [5]: Active | Activity [6]: Non-Toxic | Activity (Mus musculus [7]): Active | Activity (Mus musculus [8]): Dose-dependent effect | Activity [9]: Non-Toxic | Activity [10]: Active | Activity (Mus musculus [11]): Active | Activity [12]: Non-Toxic | Kd [13]: 330 nM | Activity [14]: Active | Activity [15]: Dose-dependent effect | Activity [16]: Not Active | Activity [17]: Active | Activity [18]: Not Active | Activity (Mus musculus [19]): Active | Activity [20]: Dose-dependent effect | Activity (HepG2): inactive
